Data reported in ChEMBL document CHEMBL5137109, “Tunable Cysteine-Targeting Electrophilic Heteroaromatic Warheads Induce Ferroptosis” (J Med Chem, 2022).
The source made the active and inactive calls. The calls are words filed in the database; no cut-off is given here.

Key:
HCT-116 = assay: Cytotoxicity against human HCT-116 cells assessed as reduction in cell viability incubated for 3 days by methylene blue staining based analysis; type: functional; settings: HCT-116, 72 h
NCI-H522 [1] = assay: Cytotoxicity against human NCI-H522 cells assessed as reduction in cell viability incubated for 3 days by methylene blue staining based analysis; type: functional; settings: NCI-H522, 72 h
[2] = Selectivity ratio of IC50 for human HCT-116 cells to IC50 for human NCI-H522 cells by methylene blue staining based analysis; type: functional
NCI-H522 [3] = assay: Induction of lipid peroxidation in human NCI-H522 cells assessed as increase in C11-BODIPY oxidation at 5 uM incubated for 6 hrs by flow cytometry relative to control; type: functional
Summary of the method: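 NCI-H522 cells at ~70% density, plated overnight, treated with compound or DMSO together with C11-BODIPY 581/591 (1 μM) for 3 h or 6 h. Cells then PBS-washed, trypsinised, resuspended in PBS with 2% FBS and read by flow cytometry, preferably 20*10³ cells. Oxidation compared with DMSO treatment.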

NCI-H522 [4] = assay: Cytotoxicity against human NCI-H522 cells assessed as time required to cause 50% irreversible cell death treated with compound followed by washing for every 30 mins for 6 hrs by methylene blue staining based analysis; type: functional
Summary of the method: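 NCI-H522 cells, 5*10³/well (n=3), plated overnight, then treated with compound or DMSO. Wells washed immediately after treatment and then at 30-min intervals up to 6 h; last wells not washed. Methylene blue in 50% ethanol fix/stain 30 min RT, dye dissolved in 0.1N HCl, A668. Each point taken as % survival of matching DMSO-treated cells.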

[5] = target: T1, Thioredoxin reductase 1, cytoplasmic (Homo sapiens) (UniProt Q16881); assay: Binding affinity to TXRD1 in human NCI-H522 cells at 10 uM incubated for 1 hr by Biotin-TAMRA pull down based western blot analysis; type: cell-based
T1 sequence (whole entry): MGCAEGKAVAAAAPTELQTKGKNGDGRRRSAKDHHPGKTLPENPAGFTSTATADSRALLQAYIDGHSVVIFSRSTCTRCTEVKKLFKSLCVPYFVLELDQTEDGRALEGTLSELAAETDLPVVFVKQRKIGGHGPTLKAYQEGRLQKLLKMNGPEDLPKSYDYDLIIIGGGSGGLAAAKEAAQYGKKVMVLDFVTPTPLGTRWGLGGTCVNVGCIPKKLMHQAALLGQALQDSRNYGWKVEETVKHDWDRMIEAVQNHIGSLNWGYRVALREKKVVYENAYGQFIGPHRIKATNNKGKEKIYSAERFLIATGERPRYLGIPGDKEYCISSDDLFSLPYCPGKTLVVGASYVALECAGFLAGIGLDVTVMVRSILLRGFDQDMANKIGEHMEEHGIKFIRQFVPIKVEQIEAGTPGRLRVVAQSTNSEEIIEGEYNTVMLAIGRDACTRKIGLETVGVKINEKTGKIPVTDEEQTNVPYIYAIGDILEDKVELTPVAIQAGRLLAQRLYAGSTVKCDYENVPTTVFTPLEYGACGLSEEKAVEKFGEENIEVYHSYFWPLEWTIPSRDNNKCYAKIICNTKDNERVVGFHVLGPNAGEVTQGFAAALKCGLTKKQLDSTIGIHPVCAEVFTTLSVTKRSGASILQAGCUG
Summary of the method: (§1)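 Probe or control given to cells for 1 h at 37 °C, two 10 cm dishes per treatment. Lysates precleared with streptavidin, then clicked to biotin-TAMRA azide (20 min RT plus 10 min 37 °C). Proteins precipitated, captured overnight on streptavidin beads and washed with RIPA/PBS. Bead eluates separated on 12.5% SDS-PAGE and immunoblotted, with milk blocking, primary antibody overnight at 4 °C, HRP secondary and ECL.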

[6] = target: T2, Phospholipid hydroperoxide glutathione peroxidase GPX4 (Homo sapiens) (UniProt P36969); assay: Binding affinity to GPX4 in human NCI-H522 cells assessed as increase in aggregation temperature at 0.5 uM incubated for 1 hr by CETSA analysis; type: cell-based
T2 sequence (whole entry): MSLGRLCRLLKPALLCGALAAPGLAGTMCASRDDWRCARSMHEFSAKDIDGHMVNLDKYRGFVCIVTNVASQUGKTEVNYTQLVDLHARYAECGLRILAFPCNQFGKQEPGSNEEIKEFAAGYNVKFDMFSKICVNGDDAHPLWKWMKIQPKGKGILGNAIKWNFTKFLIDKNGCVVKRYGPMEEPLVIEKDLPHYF
Summary of the method: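 Cells ~80% confluent treated 1 h (vehicle DMSO 0.1% v/v), trypsinized, washed, resuspended in PBS and aliquots heated at temperatures between 43–67 °C for 3 min. Cells then pelleted and lysed in NP-40/Tris buffer. Soluble fraction analysed by SDS-PAGE and western blot, and aggregation temperature compared with DMSO. Mean ± SD, n = 3, t-test.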

NCI-H522 [7] = assay: Induction of lipid peroxidation in human NCI-H522 cells assessed as increase in C11-BODIPY oxidation at 0.5 uM incubated for 3 hrs by flow cytometry; type: functional, cell-based
Summary of the method: (§2)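 NCI-H522 cells (~70% density) plated in dishes overnight, then treated with compound or DMSO plus C11-BODIPY 581/591 (1 μM) added at treatment. After 3 h or 6 h, cells washed, trypsinized, resuspended in PBS with 2% FBS and analysed by flow cytometry (preferably 20×10³ cells). Oxidation compared with DMSO treatment.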

NCI-H522 [8] = assay: Cytotoxicity against human NCI-H522 cells assessed as reduction in cell viability incubated for 3 days in presence of ferroptosis inhibitor, liproxstatin-1 by methylene blue staining based analysis; type: functional; settings: NCI-H522, 72 h
Summary of the method: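 NCI-H522 cells seeded at 25×10³/well (n=3), adhered overnight, then exposed to compound with or without liproxstatin-1 (0.25 μM). After 3 days, methylene blue staining with HCl elution and A668. Results given as % relative to DMSO control, mean ± SD, n=3, one-way ANOVA. Fold change is IC50 (with liproxstatin-1)/IC50 (alone).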

[9] = Ratio of IC50 for cytotoxicity against human NCI-H522 cells in presence of ferroptosis inhibitor, liproxstatin-1 to IC50 for cytotoxicity against human NCI-H522 cells; type: functional
Summary of the method: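 NCI-H522 cells, 25*10³/well (n=3), plated overnight, treated with compound with or without Liproxstatin-1 (0.25 μM). After 3 days, methylene blue in 50% ethanol fix/stain 30 min RT, dye dissolved in 0.1N HCl, A668. Fold change = IC₅₀ with Liproxstatin-1 / IC₅₀ without.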

HT-1080 = assay: Cytotoxicity against human HT-1080 cells assessed as reduction in cell viability incubated for 3 days by methylene blue staining based analysis; type: functional; settings: HT-1080, 72 h
MDA-MB-468 = assay: Cytotoxicity against human MDA-MB-468 cells assessed as reduction in cell viability incubated for 3 days by methylene blue staining based analysis; type: functional; settings: MDA-MB-468, 72 h
MDA-MB-231 = assay: Cytotoxicity against human MDA-MB-231 cells assessed as reduction in cell viability incubated for 3 days by methylene blue staining based analysis; type: functional; settings: MDA-MB-231, 72 h
HeLa = assay: Cytotoxicity against human HeLa cells assessed as reduction in cell viability incubated for 3 days by methylene blue staining based analysis; type: functional; settings: 72 h
U2OS = assay: Cytotoxicity against human U2OS cells assessed as reduction in cell viability incubated for 3 days by methylene blue staining based analysis; type: functional; settings: 72 h
[10] = Cytotoxicity against human WI-38 cells assessed as reduction in cell viability incubated for 3 days by methylene blue staining based analysis; type: toxicity
[11] = Cytotoxicity against mouse MEF cells assessed as reduction in cell viability incubated for 3 days by methylene blue staining based analysis; type: toxicity
[12] = target: T2, Phospholipid hydroperoxide glutathione peroxidase GPX4 (Homo sapiens); assay: Binding affinity to GPX4 in human NCI-H522 cells at 10 uM incubated for 1 hr by Biotin-TAMRA pull down based mass spectrometry; type: cell-based
Summary of the method: (§3)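 Cells ~70% density, five 10 cm dishes per treatment, exposed to alkyne probe or control for 1 h at 37 °C, then lysed (NP-40/Tris). Lysate precleared on streptavidin beads 2 h at 4 °C, then CuAAC with biotin-TAMRA azide, THPTA, CuSO4 and ascorbate for 30 min at RT. Proteins MeOH/CHCl3 precipitated, enriched overnight on streptavidin, checked by in-gel fluorescence. Reduced/alkylated, trypsin-digested, nano LC-MS/MS. Filtered at 1% FDR, ≥2 unique peptides.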

NCI-H522 [13] = assay: Induction of lipid peroxidation in human NCI-H522 cells assessed as increase in C11-BODIPY oxidation at 10 uM incubated for 6 hrs by flow cytometry; type: functional, cell-based; summary of the method: as §2
[14] = target: T3, Glutathione S-transferase omega-1 (Homo sapiens) (UniProt P78417); assay: Binding affinity to GSTO1 in human NCI-H522 cells at 10 uM incubated for 1 hr by Biotin-TAMRA pull down based mass spectrometry; type: cell-based; summary of the method: as §3
T3 sequence (whole entry): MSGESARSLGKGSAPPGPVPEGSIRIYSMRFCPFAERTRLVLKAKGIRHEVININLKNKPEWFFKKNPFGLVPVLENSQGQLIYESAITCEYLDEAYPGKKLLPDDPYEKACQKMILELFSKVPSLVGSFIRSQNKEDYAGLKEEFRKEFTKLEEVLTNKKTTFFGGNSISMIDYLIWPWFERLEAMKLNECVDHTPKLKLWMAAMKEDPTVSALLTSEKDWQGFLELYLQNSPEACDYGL

[15] = target: T2, Phospholipid hydroperoxide glutathione peroxidase GPX4 (Homo sapiens); assay: Binding affinity to GPX4 in human NCI-H522 cells at 10 uM incubated for 1 hr by Biotin-TAMRA pull down based western blot analysis; type: cell-based; summary of the method: as §1
[16] = target: T3, Glutathione S-transferase omega-1 (Homo sapiens); assay: Binding affinity to GSTO1 in human NCI-H522 cells at 10 uM incubated for 1 hr by Biotin-TAMRA pull down based western blot analysis; type: cell-based; summary of the method: as §1
[17] = target: T1, Thioredoxin reductase 1, cytoplasmic (Homo sapiens); assay: Binding affinity to TXRD1 in human NCI-H522 cells at 10 uM incubated for 1 hr by Biotin-TAMRA pull down based mass spectrometry; type: cell-based; summary of the method: as §3

C#Cc1nc2ccccc2s1
IC50 (HCT-116): 19600 nM
IC50 (NCI-H522 [1]): 860 nM
Ratio IC50 [2]: 22.8
fold change (FC) (NCI-H522 [3]): >5
IT50 (NCI-H522 [4]): 1.7 h

C#CCNC(=O)c1csc(C#Cc2ccccc2)n1
IC50 (HCT-116): > 40000 nM
IC50 (NCI-H522 [1]): > 40000 nM
Activity [5]: Active

C#Cc1nc(C(=O)N2CCN(C(c3ccc(Cl)cc3)c3ccc(Cl)cc3)CC2)cs1
IC50 (HCT-116): > 1000 nM
IC50 (NCI-H522 [1]): 17 nM
deltaT [6]: 7 °C
Activity (NCI-H522 [7]): Active
IC50 (NCI-H522 [8]): 7890 nM
Ratio IC50 [9]: 464.353
IC50 (HT-1080): 19 nM
IC50 (MDA-MB-468): 84 nM
IC50 (MDA-MB-231): 21 nM
IC50 (HeLa): 242 nM
IC50 (U2OS): 367 nM
IC50 at 3 days [10]: 22 nM
IC50 at 3 days [11]: 10 nM

C#CCNC(=O)c1csc(C#C)n1
Activity [12]: Active
IC50 (HCT-116): 19200 nM
IC50 (NCI-H522 [1]): 2100 nM
Activity (NCI-H522 [13]): Active
Activity [14]: Active
Activity [15]: Active
Activity [16]: Active
Activity [17]: Active
